Tests used:
Plasmodium falciparum = test: Antiplasmodial activity against drug-sensitive erythrocyte stage of Plasmodium falciparum NF54 assessed as reduction in [3H]-hypoxanthine incorporation pretreated for 48 hrs followed by [3H]-hypoxanthine addition measured after 24 hrs by liquid scintillation counting method; type: functional, organism-based
How it was run: (§1)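 IC50 values are the average of three independent assays.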

[1] = tested on: Trypanosoma brucei rhodesiense; test: Antitrypanosomal activity against Trypanosoma brucei rhodesiense STIB900 bloodstream forms after 70 hrs by Alamar blue assay; type: functional, organism-based; settings: STIB900, 70 h; how it was run: as §1
Trypanosoma cruzi = test: Antiprotozoal activity against trypomastigote form of Trypanosoma cruzi Tulahuen C2C4 infected in rat L6 cells after 96 hrs by CPRG/Nonidet-based photometric method; type: functional, organism-based; settings: Tulahuen C2C4, L6, 96 h
L6 = test: Cytotoxicity against rat L6 cells after 70 hrs by alamar blue assay; type: cell-based; settings: L6, 70 h; how it was run: as §1
[2] = Selectivity index, ratio of IC50 for rat L6 cells to IC50 for drug-sensitive erythrocyte stage of Plasmodium falciparum NF54; type: toxicity; settings: read-out: Ratio IC50
[3] = Selectivity index, ratio of IC50 for rat L6 cells to IC50 for Trypanosoma brucei rhodesiense STIB900 bloodstream forms; type: toxicity; settings: read-out: Ratio IC50
[4] = Selectivity index, ratio of IC50 for rat L6 cells to IC50 for trypomastigote form of Trypanosoma cruzi Tulahuen C2C4 infected in rat L6 cells; type: toxicity, cell-based; settings: read-out: Ratio IC50
Leishmania donovani = test: Antileishmanial activity against Leishmania donovani MHOM/ET/67/L82 axenic amastigotes after 70 hrs by alamar blue staining based fluorescence assay; type: functional, organism-based; settings: MHOM/ET/67/L82, 70 h; how it was run: as §1
[5] = Selectivity index, ratio of IC50 for rat L6 cells to IC50 for Leishmania donovani MHOM/ET/67/L82 axenic amastigotes; type: toxicity; settings: read-out: Ratio IC50

| Structure (SMILES) | IC50 (Plasmodium falciparum) [µM] | IC50 [1] [µM] | IC50 (Trypanosoma cruzi) [µM] | IC50 (L6) [µM] | selectivity ratio [2] | selectivity ratio [3] | selectivity ratio [4] | IC50 (Leishmania donovani) [µM] | selectivity ratio [5] |
| --- | --- | --- | --- | --- | --- | --- | --- | --- | --- |
| CC(C)c1cc(CC[C@@H]2C(=O)CCCC2(C)C)c(O)cc1O | 0.4 | 19.7 | 27.6 | 33.6 | 84 | 1.7 | 1.2 |  |  |
| CCCCCCCCCCCCCCCCOP(=O)([O-])OCC[N+](C)(C)C [MILTEFOSINE] |  |  |  |  |  |  |  | 0.12 |  |
| CC(C)[C@H]1C(=O)C2=C(C1=O)[C@@]1(C)CCCC(C)(C)[C@@H]1CC2=O | 3.6 | 1 | 4.6 | 2.6 | 0.7 | 2.6 | 0.6 | 1 | 2.6 |

— ChEMBL document CHEMBL4145616, “Phytochemical Study of Salvia leriifolia Roots: Rearranged Abietane Diterpenoids with Antiprotozoal Activity” (J Nat Prod, 2018)
